Results: publication PMC2532710 (Nucleic Acids Research, 2008)
“And” between values parts separate entries of the source, which are not always exact repeats. Identical values can stand only once.

Tests used:
HJ substrate = test: 2-AP fluorescence quenching, HJ substrate; assay type: binding
Outline: (§1)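 Substrates were annealed from oligos (boiled 5 min, slow-cooled), gel-purified on native 12% PAGE and quantified spectrophotometrically. After ≥10 min equilibration, emission was read at 330–430 nm (excitation 315 nm). Adenine-substituted spectra were subtracted, and fold decrease at 370 nm was taken versus no peptide.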

linear dsDNA = settings: cited from earlier work
Flayed fork = test: 2-AP titration Kd, flayed fork; assay type: binding; settings: Kd ratio, n = 1
Outline: (§2)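 Each substrate carried 2-AP at strand 4, position 2 and was used at 0.1 μM in 20 mM Tris-HCl pH 7.8, 25 mM NaCl, 1 mM EDTA, 1.6% DMSO at 24°C. Peptide dimer added in 2-fold steps from 0.003125 μM, 3 min each. Excitation 315 nm, emission 330–430 nm. Adenine background subtracted, 365–375 nm averaged. Fc fitted by least squares to pooled 2–3 dilution series. Value given as Kd relative to HJ Kd.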

flayed duplex molecule = test: 2-AP fluorescence quenching, flayed duplex; assay type: binding
Outline: as §1

protein-free HJ DNA = settings: cited from earlier work
Complete fork = test: 2-AP titration Kd, complete fork; assay type: binding; settings: Kd ratio, n = 1
Outline: as §2

human RAD54 protein = settings: cited from earlier work
[1] = test system: RecG binding to HJ substrate; test: RecG/; set-up: species or system Escherichia coli
RecG helicase = settings: cited from earlier work
Holliday junction = test: 2-AP titration Kd, Holliday junction; assay type: binding; settings: Kd ratio, n = 1
Outline: as §2

In the case of (WRWYCR)2 (disulfide), the “quenching of four central 2-AP bases” value (HJ substrate; 4-fold excess of peptide dimer over substrate) is reported as “at least 1.6 fold”, the “fold decrease in 2-AP fluorescence at 370 nm” value (shortened to “fold decrease”) (HJ substrate; HJ-1AP1 (central base), 0.2 μM dimer, 1:1) is reported as 1.2 fold and the “fold decrease” value (HJ substrate; HJ-1AP1 (central base), 0.8 μM dimer, 4:1) is reported as 1.6 fold. The “fold decrease” value (HJ substrate; HJ-1AP1 (central base), 1.6 μM dimer, 8:1) was 1.8 fold, the “fold decrease” value (HJ substrate; HJ-3AP1 (central base), 0.2 μM dimer, 1:1) was 1.3 fold and the “fold decrease” value (HJ substrate; HJ-3AP1 (central base), 0.8 μM dimer, 4:1) was 2.0 fold. For the same substance, the “fold decrease” value (HJ substrate; HJ-3AP1 (central base), 1.6 μM dimer, 8:1) was 2.2 fold, the “fold decrease” value (HJ substrate; HJ-3AP2, 0.2 μM dimer, 1:1) was 1.0 fold and the “fold decrease” value (HJ substrate; HJ-4AP1 (central base), 0.2 μM dimer, 1:1) was 1.2 fold. The “fold decrease” value (HJ substrate; HJ-4AP1 (central base), 0.8 μM dimer, 4:1) was 1.9 fold, the “fold decrease” value (HJ substrate; HJ-4AP1 (central base), 1.6 μM dimer, 8:1) was 1.8 fold and the “fold decrease” value (HJ substrate; HJ-4AP2 (central base), 0.05 μM dimer, 0.25:1) was 1.0 fold. For the same substance, the “fold decrease” value (HJ substrate; HJ-4AP2 (central base), 0.2 μM dimer, 1:1) was 1.2 fold, the “fold decrease” value (HJ substrate; HJ-4AP2 (central base), 0.8 μM dimer, 4:1) was 2 fold and 2.0 fold and the “fold decrease” value (HJ substrate; HJ-4AP2 (central base), 1.6 μM dimer, 8:1) was 2.2 fold. For the same substance, the “fold decrease” value (HJ substrate; HJ-4AP3, 0.05 μM dimer, 0.25:1) was 1.0 fold, the “fold decrease” value (HJ substrate; HJ-4AP3, 0.2 μM dimer, 1:1) was 1.2 fold and the “fold decrease” value (HJ substrate; HJ-4AP4, 0.05 μM dimer, 0.25:1) was 1.0 fold. For the same substance, the “fold decrease” value (HJ substrate; HJ-4AP4, 0.2 μM dimer, 1:1) was 1.0 fold, the “fold decrease” value (HJ substrate; HJ-4AP4, 0.8 μM dimer, 4:1) was 1.2 fold and the “fold decrease” value (HJ substrate; HJ-4AP4, 1.6 μM dimer, 8:1) was 1.2 fold. The “quenching of 2-AP in the center of HJ and replication forks” value (HJ substrate; center of both HJ and replication forks) was “quench the fluorescence of 2-AP bases”, the “quenching of central bases, preliminary set” value (HJ substrate; the eighth central base, Boldt and Segall, unpublished data, preliminary) was 1.6 X and the “interaction with linear dsDNA” value (linear dsDNA) was “not with linear dsDNA”. For the same substance, the “binding to dsDNA” value (linear dsDNA; high concentrations) was “binds to dsDNA nonspecifically at high concentrations”, the “Fold reduced versus HJ” value (Flayed fork) was 43.9 and the “fold decrease” value (flayed duplex molecule; Flayed-1AP1 (central base), 1.6 μM dimer, 8:1) was 1.3 fold. The “fold decrease” value (flayed duplex molecule; Flayed-4AP1 (central base), 0.8 μM dimer, 4:1) was 1.2 fold, the “2-AP quenching” value (flayed duplex molecule; Flayed-4AP1, 4AP2 and 4AP3, compared with leading strand fork) was “even less sensitive to quenching” and the “fold decrease” value (flayed duplex molecule; Flayed-4AP2 (central base), 0.05 μM dimer, 0.25:1) was 1.0 fold. For the same substance, the “fold decrease” value (flayed duplex molecule; Flayed-4AP2 (central base), 0.8 μM dimer, 4:1) was 1.3 fold, the “fold decrease” value (flayed duplex molecule; Flayed-4AP3, 0.05 μM dimer, 0.25:1) was 1.0 fold and the “fold decrease” value (flayed duplex molecule; Flayed-4AP3, 0.8 μM dimer, 4:1) was 1.2 fold. For the same substance, the “fold decrease” value (flayed duplex molecule; Flayed-4AP3, 1.6 μM dimer, 8:1) was 1.3 fold, the “fold decrease” value (flayed duplex molecule; Flayed-4AP4, 0.05 μM dimer, 0.25:1) was 1.0 fold and the “fold decrease” value (flayed duplex molecule; Flayed-4AP4, 0.2 μM dimer, 1:1) was 1.0 fold. The “fold decrease” value (flayed duplex molecule; Flayed-4AP4, 1.6 μM dimer, 8:1) was 1.2 fold, the “2-AP quenching” value (flayed duplex molecule; Flayed-4AP4 and Flayed-1AP1) was “only weakly quenched” and the “binding to free HJ DNA” value (protein-free HJ DNA) was “bind specifically to free HJ DNA”. For the same substance, the “effect of Mg^2+ or spermidine on HJ binding” value (protein-free HJ DNA) was “strongly inhibited”, the “Fold reduced versus HJ” value (Complete fork) was 4.4 and the “inhibition of D-loop unwinding activity” value (human RAD54 protein) was “inhibit the D-loop unwinding activity”. The “mechanism of inhibition of RecG” value [1] was “competitive mechanism”, the “inhibition of RecG binding to HJ” value ([1]; 0.02 μM RecG, 0.025 μM peptide dimer, 2 nM HJ) was “strongly inhibited” and the “inhibition of RecG binding to HJ” value ([1]; 0.02 μM RecG, 0.1 μM peptide, 2 nM HJ) was “almost completely inhibited”. The “inhibition of RecG binding to HJ” value ([1]; 0.2 μM RecG, 0.025 μM peptide) was “only weak inhibition”, the “inhibition of RecG–DNA complexes, order of addition” value ([1]; data not shown, Saha and Segall, unpublished data) was “occurs whether the peptide is added to DNA 10 min before or after RecG” and the “inhibition of unwinding of branched DNA substrates by RecG” value (RecG helicase) was “inhibit unwinding of branched DNA substrates”. The “inhibition of RecG by fork type” value (RecG helicase; fork with only lagging vs only leading strand) was “inhibits RecG most on a fork substrate with only the lagging strand and least on a fork substrate with only the leading strand” and the “Fold reduced versus HJ” value (Holliday junction) was 1.
